Measurements: ChEMBL document CHEMBL1157689, “Synthesis and anti-HIV evaluation of water-soluble calixarene-based bithiazolyl podands” (Bioorg Med Chem, 2010)
pIC50: −log10 of the molar value.

How the values were obtained:
[1] = test system: Human immunodeficiency virus 1; experiment: Antiviral activity against HIV1 LAI infected in human CEM-SS cells assessed as inhibition of viral replication by reverse transcriptase activity measurement; conditions: Human immunodeficiency virus 1, LAI
[2] = test system: Human immunodeficiency virus 1; experiment: Antiviral activity against HIV1 BaL infected in human PBMC assessed as inhibition of viral replication by reverse transcriptase activity measurement; conditions: Human immunodeficiency virus 1, BaL
[3] = Selectivity index, ratio of CC50 for human CEM-SS cells to IC50 for HIV1 LAI infected in human CEM-SS cells; assay type: functional
How it was run: (§1)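 Selectivity index calculated as CC50/IC50 for each cell system: CEM-SS/HIV-1 LAI, MT4/HIV-1 IIIB, PBMC/HIV-1 Bal.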

[4] = Cytotoxicity against human MT4 cells by MTT assay; assay type: cell-based
How it was run: (§2)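 Uninfected CEM-SS, MT4 or PBMC cells exposed to compound, up to 100 μM for most compounds. CC50 is the concentration causing 50% death of uninfected cells. Values are averages of at least two or three separate experiments.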

[5] = Cytotoxicity against human PBMC by MTT assay; assay type: cell-based
How it was run: as §2

[6] = test system: Human immunodeficiency virus 1; experiment: Antiviral activity against HIV1 3B infected in human MT4 cells assessed as protection from virus-induced cytopathogenicity by MTT assay; assay type: functional, organism-based; conditions: Human immunodeficiency virus 1, 3B
How it was run: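 HIV-1 IIIB replication in MT4 cells followed by virus-induced cytopathogenic effect. IC50 is the concentration protecting 50% of infected cells against cytopathogenicity. Values are averages of at least two or three separate experiments.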

[7] = Cytotoxicity against human CEM-SS cells by MTT assay; assay type: cell-based
How it was run: as §2

[8] = Selectivity index, ratio of CC50 for human PBMC to IC50 for HIV1 BaL infected in human PBMC; assay type: functional
How it was run: as §1

[9] = Selectivity index, ratio of CC50 for human MT4 cells to IC50 for HIV1 3B infected in human MT4 cells; assay type: functional
How it was run: as §1

## O=C([O-])Cc1cc2c(O)c(c1)Cc1cc(CC(=O)[O-])cc(c1O)Cc1cc(CC(=O)[O-])cc(c1O)Cc1cc(CC(=O)[O-])cc(c1O)C2.[Na+].[Na+].[Na+].[Na+]
[1]
  pIC50: 4.09
[2]
  pIC50: 5.02
[3]
  Ratio CC50/IC50: >1.2
[4]
  CC50: > 100 µM
[5]
  CC50: 100 µM
[6]
  pIC50: 4.36
[7]
  CC50: > 100 µM
[8]
  Ratio CC50/IC50: 10.5
[9]
  Ratio CC50/IC50: >2.3

## O=P([O-])(O)Cc1cc2c(O)c(c1)Cc1cc(CP(=O)([O-])O)cc(c1O)Cc1cc(CP(=O)([O-])O)cc(c1O)Cc1cc(CP(=O)([O-])O)cc(c1O)C2.[Na+].[Na+].[Na+].[Na+]
[1]
  pIC50: < 4.00
[2]
  pIC50: 4.15
[4]
  CC50: > 100 µM
[5]
  CC50: 78 µM
[6]
  pIC50: < 4.00
[7]
  CC50: > 100 µM
[8]
  Ratio CC50/IC50: >1

## O=S(=O)([O-])c1cc2c(O)c(c1)Cc1cc(S(=O)(=O)[O-])cc(c1O)Cc1cc(S(=O)(=O)[O-])cc(c1O)Cc1cc(S(=O)(=O)[O-])cc(c1O)C2.[Na+].[Na+].[Na+].[Na+]
[1]
  pIC50: 4.07
[2]
  pIC50: 4.35
[3]
  Ratio CC50/IC50: >1.2
[4]
  CC50: > 100 µM
[5]
  CC50: > 100 µM
[6]
  pIC50: 4.42
[7]
  CC50: > 100 µM
[8]
  Ratio CC50/IC50: >2
[9]
  Ratio CC50/IC50: >2.6

## Cc1nc(-c2nc(COc3c4cc(CC(=O)[O-])cc3Cc3cc(CC(=O)[O-])cc(c3O)Cc3cc(CC(=O)[O-])cc(c3OCc3nc(-c5nc(C)c(C(=O)[O-])s5)sc3C(=O)[O-])Cc3cc(CC(=O)[O-])cc(c3O)C4)c(C(=O)[O-])s2)sc1C(=O)[O-].[Na+].[Na+].[Na+].[Na+].[Na+].[Na+].[Na+].[Na+]
[1]
  pIC50: 5.28
[2]
  pIC50: < 4.43
[3]
  Ratio CC50/IC50: >26
[4]
  CC50: > 100 µM
[5]
  CC50: 37 µM
[6]
  pIC50: 4.85
[7]
  CC50: > 100 µM
[8]
  Ratio CC50/IC50: <1
[9]
  Ratio CC50/IC50: >7

## Cc1csc(-c2nc(COc3c4cc(CC(=O)[O-])cc3Cc3cc(CC(=O)[O-])cc(c3O)Cc3cc(CC(=O)[O-])cc(c3OCc3csc(-c5nc(C)cs5)n3)Cc3cc(CC(=O)[O-])cc(c3O)C4)cs2)n1.[Na+].[Na+].[Na+].[Na+]
[1]
  pIC50: 4.55
[2]
  pIC50: 4.56
[3]
  Ratio CC50/IC50: >36
[4]
  CC50: > 1000 µM
[5]
  CC50: 230 µM
[6]
  pIC50: 4.78
[7]
  CC50: > 1000 µM
[8]
  Ratio CC50/IC50: 8.3
[9]
  Ratio CC50/IC50: >60

## Cc1csc(-c2nc(COc3c4cc(CP(=O)([O-])O)cc3Cc3cc(CP(=O)([O-])O)cc(c3O)Cc3cc(CP(=O)([O-])O)cc(c3OCc3csc(-c5nc(C)cs5)n3)Cc3cc(CP(=O)([O-])O)cc(c3O)C4)cs2)n1.[Na+].[Na+].[Na+].[Na+]
[1]
  pIC50: 4.82
[2]
  pIC50: 4.24
[3]
  Ratio CC50/IC50: >6
[4]
  CC50: > 100 µM
[5]
  CC50: 92 µM
[6]
  pIC50: 4.85
[7]
  CC50: > 100 µM
[8]
  Ratio CC50/IC50: >1.7
[9]
  Ratio CC50/IC50: >7

## Cc1cn([C@H]2C[C@H](N=[N+]=[N-])[C@@H](CO)O2)c(=O)[nH]c1=O [ZIDOVUDINE]
[1]
  pIC50: 8.29
[2]
  pIC50: 8.11
[4]
  CC50: > 100 µM
[5]
  CC50: 75 µM
[7]
  CC50: > 100 µM
